Compounds with a hit are over-represented: about 4.8% of the library has one in this group of screens.
UPR XBP1 act: adaptive UPR (XBP1) activation. AID 463104. activation, % at 20 µM. CHO-XBP1 luciferase reporter, IRE1-XBP1 UPR activation, luminescence; percent of tunicamycin response, DMSO as zero. 0.33% of 330,000 active;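 active = versus positive control, 20 µM dose yields 30% or more activation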;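 note: 100% = tunicamycin at 10 µg/mL and 0% = DMSO only wells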
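Material: CHO cell line with stable XBP1 luciferase reporter; buffer or medium: F12 medium containing 10% fetal bovine serum; compound: single point, 20 µM final compound, 1% DMSO; incubation: 6 h treatment, 37 °C; measured by: glow luminescence from Steady-Glo reagent; evaluation: activation, % of tunicamycin; control set: tunicamycin high, DMSO low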
Mdm2 MdmX PPI: human Mdm2/MdmX binding inhibition | AID 485346 | SaOS-2 split-luciferase Mdm2/MdmX complementation, luminescence | O15151+Q00987 | 3% of 330,000 active | inhibition, % at 8 µM;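 active = inhibition of at least 50% at 8 µM in the primary screen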
Target sequence (O15151 whole entry, looked up): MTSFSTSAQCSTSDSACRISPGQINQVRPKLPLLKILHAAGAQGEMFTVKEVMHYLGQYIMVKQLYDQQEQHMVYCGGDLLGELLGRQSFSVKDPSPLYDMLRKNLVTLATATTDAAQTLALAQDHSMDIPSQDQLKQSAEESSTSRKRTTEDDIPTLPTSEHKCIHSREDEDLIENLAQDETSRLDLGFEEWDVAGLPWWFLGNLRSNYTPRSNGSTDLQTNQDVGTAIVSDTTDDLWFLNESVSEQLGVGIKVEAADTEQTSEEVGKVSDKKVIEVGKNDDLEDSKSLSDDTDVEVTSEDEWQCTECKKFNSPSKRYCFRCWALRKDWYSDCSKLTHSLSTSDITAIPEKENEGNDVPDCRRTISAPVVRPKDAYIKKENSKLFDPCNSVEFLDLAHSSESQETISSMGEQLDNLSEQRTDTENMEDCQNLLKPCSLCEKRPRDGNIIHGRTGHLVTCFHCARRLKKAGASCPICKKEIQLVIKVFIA
Target sequence (Q00987 whole entry, looked up): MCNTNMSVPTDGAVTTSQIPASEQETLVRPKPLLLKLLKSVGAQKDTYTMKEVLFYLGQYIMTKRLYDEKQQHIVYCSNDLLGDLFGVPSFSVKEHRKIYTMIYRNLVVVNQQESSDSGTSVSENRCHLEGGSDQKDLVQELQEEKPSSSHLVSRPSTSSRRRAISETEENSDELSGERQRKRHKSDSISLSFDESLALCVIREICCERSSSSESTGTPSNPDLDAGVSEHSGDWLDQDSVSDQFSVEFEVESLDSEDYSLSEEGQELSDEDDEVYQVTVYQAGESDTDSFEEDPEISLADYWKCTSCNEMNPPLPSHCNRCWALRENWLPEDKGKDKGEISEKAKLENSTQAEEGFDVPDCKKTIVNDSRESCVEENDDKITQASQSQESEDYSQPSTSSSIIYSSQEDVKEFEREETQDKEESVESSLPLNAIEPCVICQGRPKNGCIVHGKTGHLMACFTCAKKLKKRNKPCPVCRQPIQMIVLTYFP
CSC inhib: cancer stem cell inhibition | cancer stem cell-like cells viability, luminescence | inhibition, % at 7.5 µM | 1.1% of 300,000 active | AID 2717; in the data active = inhibition above about 75%; inconclusive = no clear call, values can overlap the other calls; tested in HMLE shEcad cells
SKKanGAS inh: SKKanGAS growth inhibition; S. pyogenes SKKanGAS, kanamycin growth, BacTiter-Glo, 6 h; inhibition, % at 7.5 µM; 1.3% of 300,000 active; AID 1662;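 active = mean replicate score, as percent of positive control median, at least 50; inconclusive = mean below 50 but one replicate at or above 50; inactive = mean and every replicate below 50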;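 note: strain carries kanamycin resistance gene driven by streptokinase promoter and grows in 40 µg/ml kanamycin; loss of luminescence reflects streptokinase promoter inhibition or plain growth inhibition; 0% = median of DMSO wells and 100% = positive control at its reference dose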
CHOP UPR activ: apoptotic UPR (CHOP) activation. 0.34% of 330,000 active. activation, % at 10 µM. CHO-CHOP luciferase reporter, luminescence; percent of tunicamycin response over DMSO baseline;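 active = at 10 µM dose, activation of 40% or more, normalized to positive control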;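 note: 100% = tunicamycin at 10 µg/mL and 0% = DMSO alone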
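System: CHO-CHOP luciferase reporter cell line | Buffer or medium: F12 medium containing 10% fetal bovine serum | Doses: One dose, 10 µM in 0.5% DMSO | Times: 6 h compound exposure at 37 °C after overnight seeding | Signal: Luciferase luminescence | Read-out: % activation vs tunicamycin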
Beta cell apopt: beta cell apoptosis inhibition; INS-1E cytokine-induced death, ATP luminescence, 48 h; percent of positive-control rescue, neutral wells zero; protection from apoptosis, % (concentration not given with the values); 0.8% of 300,000 active; AID 435005;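 active = Every replicate reaches about 75%, or at least half do and their mean reaches it too, limit read from the data; inconclusive = At least half of replicates reach the limit but their mean does not; inactive = Under half of replicates reach the limit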;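 note: 0% = cytokine-treated negative control wells and 100% = positive control rescue; higher means more ATP so stronger rescue from cytokine killing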
Mdm2 MdmX conf: human Mdm2/MdmX binding inhibition, confirmed; shares compounds with Mdm2 MdmX PPI; luminescent assay; inhibition, % at 8 µM; 55% of 10,000 active; AID 489028; in the data active = inhibition above about 40%
FLuc counter: counter-screen for Mdm2/MdmX inhibitors: full-length luciferase; 77% of 6,200 active; shares compounds with Mdm2 MdmX PPI; inhibition, % at 8 µM; SaOS-2 full-length luciferase counterscreen, luminescence;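 active = mean inhibition at 8 µM reaching about 37%, which flags the compound as non-specific, limit read from the data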;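 note: p53-null SaOS-2 cells with luciferase driven by a doxycycline-inducible promoter; compound on cells about two nights before reading with doxycycline added after day one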
Starred values were filed as active, the others as inactive.

Screening CC(=O)c1cccc(NC(=O)C(C)OC(=O)CCN=C2NS(=O)(=O)c3ccccc32)c1 (stereo unspecified) returned UPR XBP1 act 0.8, Mdm2 MdmX PPI -4.0, CSC inhib 20.8, SKKanGAS inh -8.8, CHOP UPR activ -1.4 and Beta cell apopt -3.3.
N/C(=N\O)c1ccc(N2CCN(c3ncccc3C(F)(F)F)CC2)nc1 was read as UPR XBP1 act 3.5, Mdm2 MdmX PPI -37.9, CSC inhib 18.8, SKKanGAS inh -1.0, CHOP UPR activ 5.9 and Beta cell apopt -0.4.
Screening CC(C)(C)c1ccc(OCCC(=O)OCC(=O)NC2CCS(=O)(=O)C2)cc1 (stereo unspecified) returned UPR XBP1 act -4.1, Mdm2 MdmX PPI 9.9, CSC inhib -12.1, SKKanGAS inh -7.6, CHOP UPR activ 0.3 and Beta cell apopt -1.0.
CCN(CC(=O)Nc1c(F)cccc1F)C(=O)c1cc(-c2cccs2)nn1-c1ccccc1 was read as UPR XBP1 act -0.9, Mdm2 MdmX PPI 59.6*, SKKanGAS inh 7.5, CHOP UPR activ 2.3, Beta cell apopt -2.0, Mdm2 MdmX conf 39.8 and FLuc counter 85.6*.
Cc1cccc(N2CCN(C(=O)[C@H](C)N3C(=O)C4CC=CCC4C3=O)CC2)c1C (stereo partly specified) was read as UPR XBP1 act -1.3, Mdm2 MdmX PPI 8.8, CSC inhib 5.5, CHOP UPR activ -0.3 and Beta cell apopt 3.1.
For Oc1ccccc1/C=N/[n+]1ccccc1 the results were UPR XBP1 act -1.1, Mdm2 MdmX PPI 52.6*, CSC inhib 0.6, SKKanGAS inh -3.6, CHOP UPR activ 1.6, Beta cell apopt 2.3, Mdm2 MdmX conf 52.9* and FLuc counter 120.6*.
Screening Cc1c(C)n(C)c2ccc(C(=O)N3CCN(c4ccccc4)CC3)cc12 returned UPR XBP1 act -4.5, Mdm2 MdmX PPI 12.1, CSC inhib 9.6, SKKanGAS inh 17.1, CHOP UPR activ 0.1 and Beta cell apopt -9.2.
For COCCCNC(=O)c1ccc2c3c(onc13)-c1ccccc1C2=O the results were UPR XBP1 act -1.5, Mdm2 MdmX PPI -67.7, CSC inhib 23.2, SKKanGAS inh 9.5, CHOP UPR activ 28.4 and Beta cell apopt 19.5.
COc1ccc(OC)c(NS(=O)(=O)c2ccc(N3CCCC3=O)cc2)c1 was read as UPR XBP1 act 11.0, Mdm2 MdmX PPI 72.3*, CSC inhib 56.9, SKKanGAS inh 3.8, CHOP UPR activ -0.4, Beta cell apopt 15.1, Mdm2 MdmX conf 57.5* and FLuc counter 83.0*.
For COC(=O)CC1C(=O)NCCN1C(=O)c1ccc(Cl)cc1 (stereo unspecified) the results were UPR XBP1 act 3.1, Mdm2 MdmX PPI 5.2, CSC inhib 29.2, SKKanGAS inh 7.0, CHOP UPR activ -0.4 and Beta cell apopt 0.5.
`Cn1nnnc1Sc1ncnc2scc(-c3ccc(C#N)cc3)c12` gave UPR XBP1 act -4.0, Mdm2 MdmX PPI 87.2*, CSC inhib 43.8, CHOP UPR activ 5.6, Beta cell apopt -39.9, Mdm2 MdmX conf 78.6* and FLuc counter 59.6*.
Screening O=C(OCC(=O)N1CCOCC1)c1ccc2ccccc2c1O returned UPR XBP1 act 2.7, Mdm2 MdmX PPI -16.1, CSC inhib 0.3, CHOP UPR activ 7.3 and Beta cell apopt 1.2.
CN(C)C1=NC[C@H](Cc2ccccc2)N1CCCC1CCCC1 was read as UPR XBP1 act -2.4, Mdm2 MdmX PPI 53.5*, CSC inhib 35.6, CHOP UPR activ -0.7, Beta cell apopt 39.5, Mdm2 MdmX conf 27.8 and FLuc counter 68.1*.
`CN(CCCC(=O)N1CCCC(C(N)=O)C1)S(=O)(=O)c1ccc(F)cc1` (stereo unspecified) gave UPR XBP1 act -1.2, Mdm2 MdmX PPI 9.0, CSC inhib 1.1, SKKanGAS inh -29.6, CHOP UPR activ -0.9 and Beta cell apopt 0.8.
Cc1cccc(/C=C/c2onc(C)c2S(=O)(=O)N2CCC(C(=O)N3CCC(C)CC3)CC2)c1 was read as UPR XBP1 act 3.2, Mdm2 MdmX PPI 52.0*, CSC inhib -18.2, SKKanGAS inh 13.4, CHOP UPR activ -0.4, Beta cell apopt 0.7 and Mdm2 MdmX conf 10.8.
For COc1c(/C=N/Nc2ccc([N+](=O)[O-])cc2[N+](=O)[O-])c(C)nn1-c1ccccc1 the results were UPR XBP1 act 3.0, Mdm2 MdmX PPI 54.1*, CSC inhib 17.3, SKKanGAS inh -2.9, CHOP UPR activ 3.7, Beta cell apopt 2.8 and Mdm2 MdmX conf 13.6.
For CSCC[C@H](NC(=O)c1ccc(OCC2CCCO2)cc1)c1nc2ccccc2[nH]1 (stereo partly specified) the results were UPR XBP1 act -1.4, Mdm2 MdmX PPI 25.5, CSC inhib 2.3, CHOP UPR activ 1.4 and Beta cell apopt -8.8.
`CC(/C=N/NC(=O)c1nnn(-c2nonc2N)c1CN1CCCCC1)=C\c1ccccc1` gave UPR XBP1 act 3.9, Mdm2 MdmX PPI 18.4, CSC inhib 11.6, SKKanGAS inh 5.5, CHOP UPR activ 0.1 and Beta cell apopt 14.6.
Screening O=C(Nc1nc(-c2ccc(S(=O)(=O)N3CCOCC3)cc2)cs1)c1ccccc1 returned UPR XBP1 act 3.3, Mdm2 MdmX PPI 15.0, CSC inhib 28.0, SKKanGAS inh -12.0, CHOP UPR activ 3.8 and Beta cell apopt 5.8.
[O-][n+]1cccc2c(Br)cc(Br)c(O)c21 was read as UPR XBP1 act 0.5, Mdm2 MdmX PPI 50.6*, CSC inhib 8.0, SKKanGAS inh 76.1*, CHOP UPR activ 0.0, Beta cell apopt 6.9 and Mdm2 MdmX conf 24.6.
CCc1ccc2c(c1)C1(NN=C(c3cccc4ccccc34)S1)C(=O)N2 (stereo unspecified) was read as UPR XBP1 act 7.5, Mdm2 MdmX PPI 78.1*, CSC inhib 9.1, SKKanGAS inh 78.7*, CHOP UPR activ 95.2*, Beta cell apopt 63.2, Mdm2 MdmX conf 75.3* and FLuc counter 30.0.
`COc1ccc(C(=O)/C=C/c2ccc(OC(=O)c3cc(OC)c(OC)c(OC)c3)cc2)cc1` gave UPR XBP1 act -2.1, Mdm2 MdmX PPI 57.2*, CSC inhib 17.2, SKKanGAS inh 5.0, CHOP UPR activ -0.6, Beta cell apopt -5.2 and Mdm2 MdmX conf 4.8.
Screening Cc1cc(C(=O)Nc2c(C)nn(Cc3c(Cl)cccc3Cl)c2C)no1 returned UPR XBP1 act -0.4, Mdm2 MdmX PPI 24.4, CSC inhib 12.9, SKKanGAS inh -1.0, CHOP UPR activ 0.0 and Beta cell apopt -6.8.
